Series [1] relates to L1210. The series is described as follows: Antileukemic activity against mouse L1210 cells allografted in BDF1 mouse assessed as host survival at 65.1 umol/kg, ip after 30 days. It is filed as functional, organism-based. An outline of the steps:
(§1)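 BDF1 mice, 5 weeks old; test groups four males + four females, controls five + five. 5×10^5 L1210 cells in 0.1 ml saline given ip. Compound, suspended in suspending vehicle (sodium salt dissolved), injected ip once on the day after inoculation. Survival followed to 30 days; mice surviving beyond 30 days counted as 30 days and scored as survivor fraction; activity as increased life span over controls.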

The test system of series [2] is L1210. The series is described as follows: Antileukemic activity against mouse L1210 cells allografted in BDF1 mouse assessed as increase in life span of host at 26 umol/kg, ip relative to control. In kind it is functional. An outline of the steps: (§2)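 BDF1 mice, 5 weeks old, were inoculated ip with 5×10^5 L1210 cells; test groups had 4 males and 4 females, controls 5 males and 5 females. A single ip dose was given on the day after inoculation, as a suspension in vehicle for the insoluble compounds. Read-out was increase in life span over controls, with survivors past 30 days counted as 30 days.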

The test system of series [3] is L1210. The series is described as follows: Antileukemic activity against mouse L1210 cells allografted in BDF1 mouse assessed as host survival at 5.56 umol/kg, ip after 30 days. In kind it is functional, organism-based. An outline of the steps: (§3)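 BDF1 mice, 5 weeks old, were inoculated ip with 5×10^5 L1210 cells in 0.1 ml saline. Test groups were 4 male and 4 female mice; controls were 5 male and 5 female. Insoluble compounds were suspended in vehicle. Dosing was ip, either once on the day after inoculation or daily for 5 days. Read-out was increase in life span over controls. Mice alive beyond 30 days were counted as 30 days and scored as survivors.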

The subject of series [4] is L1210. The series is described as follows: Antileukemic activity against mouse L1210 cells allografted in BDF1 mouse assessed as host survival at 26 umol/kg, ip after 30 days. It is filed as functional, organism-based. An outline of the steps: as §1
Series [5] can be described thus: Solubility of the compound. In kind it is physicochemical.
Series [6] deals with L1210. The series is described as follows: Antileukemic activity against mouse L1210 cells allografted in BDF1 mouse assessed as increase in life span of host at 65.1 umol/kg, ip relative to control. In kind it is functional. In a few lines: as §2
For series [7], the system named is L1210. The series is described as follows: Antileukemic activity against mouse L1210 cells allografted in BDF1 mouse assessed as host survival at 130 umol/kg, ip after 30 days. In kind it is functional, organism-based. An outline of the steps:
as §1

The test system of series [8] is L1210. The series is described as follows: Antileukemic activity against mouse L1210 cells allografted in BDF1 mouse assessed as increase in life span of host at 130 umol/kg, ip relative to control. In kind it is functional. In a few lines:
as §3

Series [9] concerns L1210. Description: Antileukemic activity against mouse L1210 cells allografted in BDF1 mouse assessed as increase in life span of host at 65.8 umol/kg, ip relative to control. In kind it is functional. In a few lines: as §2
Series [10] has as its system L1210. The series is described as follows: Antileukemic activity against mouse L1210 cells allografted in BDF1 mouse assessed as increase in life span of host at 26.3 umol/kg, ip relative to control. It is filed as functional. An outline of the steps:
as §2

Series [11] has as its system L1210. The series is described as follows: Antileukemic activity against mouse L1210 cells allografted in BDF1 mouse assessed as host survival at 65.8 umol/kg, ip after 30 days. In kind it is functional, organism-based. An outline of the steps: as §3
Series [12] deals with L1210. The series is described as follows: Antileukemic activity against mouse L1210 cells allografted in BDF1 mouse assessed as host survival at 132 umol/kg, ip after 30 days. In kind it is functional, organism-based. An outline of the steps: as §3
Series [13] relates to L1210. The series is described as follows: Antileukemic activity against mouse L1210 cells allografted in BDF1 mouse assessed as increase in life span of host at 27.8 umol/kg, ip relative to control. In kind it is functional. In a few lines:
as §2

Series [14] has as its system L1210. The series is described as follows: Antileukemic activity against mouse L1210 cells allografted in BDF1 mouse assessed as increase in life span of host at 132 umol/kg, ip relative to control. In kind it is functional. In a few lines:
as §3

The test system of series [15] is L1210. The series is described as follows: Antileukemic activity against mouse L1210 cells allografted in BDF1 mouse assessed as increase in life span of host at 5.56 umol/kg, ip relative to control. In kind it is functional. In a few lines: as §2
The test system of series [16] is L1210. Description: Antileukemic activity against mouse L1210 cells allografted in BDF1 mouse assessed as increase in life span of host at 71.8 umol/kg, ip relative to control. It is filed as functional. An outline of the steps: as §2
Series [17] deals with L1210. Description: Antileukemic activity against mouse L1210 cells allografted in BDF1 mouse assessed as host survival at 287 umol/kg, ip after 30 days. It is filed as functional, organism-based. An outline of the steps: as §3
Series [18] has as its system L1210. Description: Antileukemic activity against mouse L1210 cells allografted in BDF1 mouse assessed as host survival at 28.7 umol/kg, ip after 30 days. It is filed as functional, organism-based. In a few lines: as §3
The test system of series [19] is L1210. Description: Antileukemic activity against mouse L1210 cells allografted in BDF1 mouse assessed as increase in life span of host at 287 umol/kg, ip relative to control. It is filed as functional. An outline of the steps:
as §2

Series [20] concerns L1210. The series is described as follows: Antileukemic activity against mouse L1210 cells allografted in BDF1 mouse assessed as increase in life span of host at 144 umol/kg, ip relative to control. In kind it is functional. In a few lines:
as §3

The test system of series [21] is L1210. Description: Antileukemic activity against mouse L1210 cells allografted in BDF1 mouse assessed as increase in life span of host at 5.74 umol/kg, ip relative to control. It is filed as functional. An outline of the steps:
as §2

Series [22] has as its system L1210. Description: Antileukemic activity against mouse L1210 cells allografted in BDF1 mouse assessed as host survival at 26.3 umol/kg, ip after 30 days. In kind it is functional, organism-based. In a few lines: as §3
The subject of series [23] is L1210. Description: Antileukemic activity against mouse L1210 cells allografted in BDF1 mouse assessed as host survival at 5.74 umol/kg, ip after 30 days. In kind it is functional, organism-based. An outline of the steps:
as §3

For series [24], the system named is L1210. The series is described as follows: Antileukemic activity against mouse L1210 cells allografted in BDF1 mouse assessed as increase in life span of host at 28.7 umol/kg, ip relative to control. It is filed as functional. An outline of the steps: as §2
Series [25] concerns L1210. The series is described as follows: Antileukemic activity against mouse L1210 cells allografted in BDF1 mouse assessed as host survival at 278 umol/kg, ip after 30 days. In kind it is functional, organism-based. In a few lines:
as §3

Series [26] relates to L1210. The series is described as follows: Antileukemic activity against mouse L1210 cells allografted in BDF1 mouse assessed as host survival at 13.8 umol/kg, po qd for 4 days measured after 30 days. In kind it is functional, organism-based.
Series [27] concerns L1210. The series is described as follows: Antileukemic activity against mouse L1210 cells allografted in BDF1 mouse assessed as host survival at 5.56 umol/kg, po qd for 4 days measured after 30 days. In kind it is functional, organism-based.
Series [28] has as its system L1210. The series is described as follows: Antileukemic activity against mouse L1210 cells allografted in BDF1 mouse assessed as host survival at 1.11 umol/kg, sc qd for 5 days measured after 30 days. It is filed as functional, organism-based.
Series [29] concerns L1210. The series is described as follows: Antileukemic activity against mouse L1210 cells allografted in BDF1 mouse assessed as host survival at 27.8 umol/kg, ip after 30 days. It is filed as functional, organism-based. In a few lines:
as §3

Series [30] has as its system L1210. The series is described as follows: Antileukemic activity against mouse L1210 cells allografted in BDF1 mouse assessed as host survival at 27.8 umol/kg, sc qd for 5 days measured after 30 days. It is filed as functional, organism-based.
The test system of series [31] is L1210. The series is described as follows: Antileukemic activity against mouse L1210 cells allografted in BDF1 mouse assessed as host survival at 5.56 umol/kg, sc qd for 5 days measured after 30 days. It is filed as functional, organism-based.
In series [32] the test system is L1210. Description: Antileukemic activity against mouse L1210 cells allografted in BDF1 mouse assessed as host survival at 1.11 umol/kg, ip qd for 5 days measured after 30 days. It is filed as functional, organism-based. An outline of the steps: as §3
Series [33] concerns L1210. Description: Antileukemic activity against mouse L1210 cells allografted in BDF1 mouse assessed as host survival at 5.21 umol/kg, ip after 30 days. In kind it is functional, organism-based. An outline of the steps:
as §3

Series [34] relates to L1210. Description: Antileukemic activity against mouse L1210 cells allografted in BDF1 mouse assessed as host survival at 13.8 umol/kg, sc qd for 5 days measured after 30 days. In kind it is functional, organism-based.
The test system of series [35] is L1210. Description: Antileukemic activity against mouse L1210 cells allografted in BDF1 mouse assessed as host survival at 13.8 umol/kg, ip qd for 5 days measured after 30 days. In kind it is functional, organism-based. In a few lines:
as §3

The subject of series [36] is L1210. Description: Antileukemic activity against mouse L1210 cells allografted in BDF1 mouse assessed as host survival at 5.56 umol/kg, ip qd for 5 days measured after 30 days. It is filed as functional, organism-based. In a few lines: as §3
The subject of series [37] is L1210. Description: Antileukemic activity against mouse L1210 cells allografted in BDF1 mouse assessed as host survival at 139 umol/kg, ip after 30 days. In kind it is functional, organism-based. In a few lines:
as §3

For series [38], the system named is L1210. Description: Antileukemic activity against mouse L1210 cells allografted in BDF1 mouse assessed as host survival at 27.8 umol/kg, po qd for 4 days measured after 30 days. It is filed as functional, organism-based.

The source made the active and inactive calls. The calls are words filed in the database; no cut-off is given here.

With `C=CCC1(CC=C)C(=O)OCc2c1cc1n(c2=O)Cc2cc3ccccc3nc2-1`, the result in the series with L1210 [1], in the series with L1210 [3], in the series on L1210 [4] and in the series with L1210 [7] was inactive. The ILS at 26 µmol/kg in the series on L1210 [2] is -8%. Further, in [5], the solubility entry is listed as “Insoluble”. For the same compound, in the series with L1210 [6], the ILS at 65.1 µmol/kg worked out at 5%. In addition, the ILS at 130 µmol/kg in the series with L1210 [8] is 1%.
Regarding `CCC1(O)C(=O)OCc2c1cc1n(c2=O)CC2Cc3ccccc3N(C=O)C12` (mixture of isomers), the ILS at 65.8 µmol/kg in the series on L1210 [9] is -9%. Moreover, the result with L1210 [3], in the series on L1210 [11] and with L1210 [12] was inactive. In addition, the solubility entry in series [5] was “Insoluble”. In addition, the ILS at 26.3 µmol/kg with L1210 [10] was -6%. In addition, the ILS at 27.8 µmol/kg in the series with L1210 [13] is over 244%. For the same compound, in the series on L1210 [14], the ILS at 132 µmol/kg is -3%. In addition, the ILS at 5.56 µmol/kg in the series with L1210 [15] was 34%.
For the compound `CCC1(O)C(=O)OCc2c1cc1n(c2=O)Cc2cc3ccccc3nc2-1` (racemic), in the series with L1210 [16], the ILS at 71.8 µmol/kg is over 155%. In addition, the result in the series on L1210 [17], with L1210 [18], with L1210 [22] and in the series on L1210 [23] was inactive. Besides, the solubility entry in series [5] was “Insoluble”. Moreover, in the series on L1210 [10], the ILS at 26.3 µmol/kg was 6%. For the same compound, the ILS at 287 µmol/kg in the series with L1210 [19] was -43%. The ILS at 144 µmol/kg in the series on L1210 [20] was over 60%. The ILS at 5.74 µmol/kg in the series with L1210 [21] worked out at 16%. Also, the ILS at 28.7 µmol/kg in the series on L1210 [24] amounted to 84%.
As for `C=CCC1(O)C(=O)OCc2c1cc1n(c2=O)Cc2cc3ccccc3nc2-1` (racemic), the outcome with L1210 [25], with L1210 [26], in the series with L1210 [27], in the series with L1210 [28], with L1210 [29] and with L1210 [30] was inactive. Moreover, the outcome in the series with L1210 [31], in the series with L1210 [32], in the series on L1210 [33], in the series on L1210 [34], in the series with L1210 [35] and in the series with L1210 [36] was inactive. The outcome with L1210 [23], in the series on L1210 [37] and in the series with L1210 [38] was inactive.

The values are drawn from ChEMBL document CHEMBL3272061, “Experiments of synthesis of dl-camptothecin. 4. Synthesis and antileukemic activity of dl-camptothecin analogues” (J Med Chem, 1976).
